In ChEMBL document CHEMBL1926616, “Design, synthesis and biological evaluation of novel glycosylated diphyllin derivatives as topoisomerase II inhibitors” (Eur J Med Chem, 2012):
Activity calls are given as the source filed them. No cut-off for these calls is given here.

What was measured:
[1] = system: HCT-116; assay: Cytotoxicity against human HCT116 cells after 72 hrs by sulforhodamine B and MTT assay; type: functional, cell-based; details: HCT-116, 72 h
Method in brief: (§1)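 Log-phase cells were plated overnight and exposed for 72 h to a 5-concentration gradient, in triplicate wells. SRB arm: 10% cold TCA fixation for 1 h at 4 °C, 4 mg/ml SRB in 1% acetic acid for 15 min, dye dissolved in 10 mM Tris-HCl, read at 520 nm. MTT arm: 5 mg/mL MTT for 4 h at 37 °C, SDS-isobutanol-HCl solubilisation for 12–20 h, read at 570 nm. IC50 by Logit method from at least 3 independent tests.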

[2] = system: MCF7; assay: Cytotoxicity against human MCF7 cells after 72 hrs by sulforhodamine B and MTT assay; type: functional, cell-based; details: MCF7, 72 h; method in brief: as §1
[3] = system: KB; assay: Cytotoxicity against human KB cells after 72 hrs by sulforhodamine B and MTT assay; type: functional, cell-based; method in brief: as §1
[4] = molecular target: DNA topoisomerase 2-alpha (Homo sapiens) (UniProt P11388); assay: Inhibition of human topoisomerase 2-mediated decatenation of kinetoplast DNA at 100 uM after 15 mins by agarose gel electrophoresis
Chain of DNA topoisomerase 2-alpha (Homo sapiens) (P11388 whole entry): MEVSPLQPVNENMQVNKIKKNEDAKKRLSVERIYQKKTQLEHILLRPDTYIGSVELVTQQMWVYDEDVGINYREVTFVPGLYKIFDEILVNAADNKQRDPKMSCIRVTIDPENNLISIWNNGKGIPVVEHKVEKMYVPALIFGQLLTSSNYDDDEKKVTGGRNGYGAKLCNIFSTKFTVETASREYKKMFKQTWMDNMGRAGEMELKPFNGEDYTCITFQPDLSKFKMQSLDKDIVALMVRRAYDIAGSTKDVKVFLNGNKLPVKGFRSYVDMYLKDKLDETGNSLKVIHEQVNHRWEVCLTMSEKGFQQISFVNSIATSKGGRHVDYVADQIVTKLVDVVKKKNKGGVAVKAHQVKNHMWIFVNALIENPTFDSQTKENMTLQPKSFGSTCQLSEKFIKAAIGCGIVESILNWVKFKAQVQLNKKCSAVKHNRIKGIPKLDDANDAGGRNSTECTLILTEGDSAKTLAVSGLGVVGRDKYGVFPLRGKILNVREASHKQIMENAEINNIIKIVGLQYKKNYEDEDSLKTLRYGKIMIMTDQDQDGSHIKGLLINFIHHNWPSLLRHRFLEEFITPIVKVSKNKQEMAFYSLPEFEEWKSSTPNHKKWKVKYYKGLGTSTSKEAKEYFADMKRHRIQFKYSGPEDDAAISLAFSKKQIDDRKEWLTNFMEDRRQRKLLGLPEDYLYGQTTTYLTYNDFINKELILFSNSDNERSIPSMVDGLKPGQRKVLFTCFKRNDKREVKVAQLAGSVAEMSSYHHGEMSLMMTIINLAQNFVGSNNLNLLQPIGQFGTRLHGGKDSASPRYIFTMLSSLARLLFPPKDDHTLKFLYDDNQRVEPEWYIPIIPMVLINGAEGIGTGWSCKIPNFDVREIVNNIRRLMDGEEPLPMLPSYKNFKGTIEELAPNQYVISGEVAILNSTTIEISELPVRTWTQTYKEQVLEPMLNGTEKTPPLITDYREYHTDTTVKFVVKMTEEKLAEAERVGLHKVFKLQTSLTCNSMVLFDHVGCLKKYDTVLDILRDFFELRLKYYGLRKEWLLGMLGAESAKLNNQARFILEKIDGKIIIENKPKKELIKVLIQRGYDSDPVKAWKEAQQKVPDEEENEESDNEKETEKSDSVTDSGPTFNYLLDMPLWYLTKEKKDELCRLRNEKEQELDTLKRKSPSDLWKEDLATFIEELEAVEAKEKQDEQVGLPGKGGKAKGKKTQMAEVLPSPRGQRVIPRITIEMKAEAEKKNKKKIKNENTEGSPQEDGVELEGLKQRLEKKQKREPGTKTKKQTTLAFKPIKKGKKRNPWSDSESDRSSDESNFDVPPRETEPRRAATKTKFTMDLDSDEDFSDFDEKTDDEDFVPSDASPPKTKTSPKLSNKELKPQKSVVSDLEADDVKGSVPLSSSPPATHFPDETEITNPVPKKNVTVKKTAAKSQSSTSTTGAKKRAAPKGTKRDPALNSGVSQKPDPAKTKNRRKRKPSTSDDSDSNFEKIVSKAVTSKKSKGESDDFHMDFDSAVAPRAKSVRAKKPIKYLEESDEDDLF
Method in brief: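 ATP-dependent kDNA decatenation by 1 unit Topo II in 50 mM Tris-HCl pH 7.7, 50 mM KCl, 5 mM MgCl2, 1 mM ATP, 0.5 mM DTT, 0.5 mM EDTA and BSA, run for 15 min at 37 °C. Stopped with 10% SDS, then run on 1% agarose in TAE at 4 V/cm for 1 h and stained with ethidium bromide.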

[5] = system: KB; assay: Cytotoxicity against vincristine-selected multi drug-resistant human KB cells after 72 hrs by sulforhodamine B and MTT assay; type: functional, cell-based
Method in brief: (§2)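 Log-phase cells were seeded, preincubated (overnight for SRB, 24 h for MTT), then given a five-concentration gradient in triplicate wells for 72 h. For MTT, reagent was added for 4 h at 37 °C, solubilized in SDS-isobutanol-HCl for 12-20 h, and read at 570 nm. IC50 was derived by the Logit method from at least 3 independent tests.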

[6] = system: K562; assay: Resistance index, ratio of IC50 for adriamycin-selected multi drug-resistant human K562 cells to IC50 for human K562 cells; type: functional
Method in brief: (§3)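 Resistance factor is the IC50 in the resistant line divided by the IC50 in the parental line. Both IC50s come from 72 h SRB/MTT growth-inhibition assays, derived by the Logit method from at least 3 independent tests.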

[7] = system: K562; assay: Cytotoxicity against human K562 cells after 72 hrs by sulforhodamine B and MTT assay; type: functional, cell-based; details: K562, 72 h; method in brief: as §2
[8] = system: K562; assay: Cytotoxicity against adriamycin-selected multi drug-resistant human K562 cells after 72 hrs by sulforhodamine B and MTT assay; type: functional, cell-based; details: K562, 72 h; method in brief: as §2
[9] = system: KB; assay: Resistance index, ratio of IC50 for vincristine-selected multi drug-resistant human KB cells to IC50 for human KB cells; type: functional; method in brief: as §3
[10] = system: HCT-116; assay: Cell cycle arrest in human HCT116 cells assessed as accumulation at G2/M phase at 1 to 10 uM using propidium iodide stain by FACS-flow cytometry; type: functional, cell-based; details: TDE = time-dependent effect
[11] = system: HCT-116; assay: Cell cycle arrest in human HCT116 cells assessed as accumulation at G0/G1 phase at 1 to 10 uM after 24 hrs using propidium iodide stain by FACS-flow cytometry; type: functional, cell-based
[12] = system: HCT-116; assay: Cell cycle arrest in human HCT116 cells assessed as accumulation at G2/M phase at 1 to 10 uM after 24 hrs using propidium iodide stain by FACS-flow cytometry; type: functional, cell-based
[13] = system: HCT-116; assay: Cell cycle arrest in human HCT116 cells assessed as accumulation at G0/G1 phase at 1 to 10 uM using propidium iodide stain by FACS-flow cytometry; type: functional, cell-based; details: TDE = time-dependent effect
[14] = system: HL-60; assay: Induction of apoptosis in human HL60 cells assessed as DNA fragmentation at 10 uM after 36 hrs by gel electrophoresis; type: functional, cell-based
Method in brief: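 HL-60 cells were seeded and exposed to compound for 36 h. Harvested cells were lysed with an equal volume of 1.2% SDS, and the fragmented DNA was extracted and resolved by gel electrophoresis.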

[15] = system: HL-60; assay: Cell cycle arrest in human HL60 cells assessed as accumulation at G0/G1 phase at 10 uM after 24 hrs using propidium iodide stain by FACS-flow cytometry (reference value: 39%); type: functional
[16] = system: HL-60; assay: Cell cycle arrest in human HL60 cells assessed as accumulation at S phase at 10 uM after 24 hrs using propidium iodide stain by FACS-flow cytometry (reference value: 38.4%); type: functional
[17] = system: HCT-116; assay: Cell cycle arrest in human HCT116 cells assessed as accumulation at G0/G1 phase after 24 hrs using propidium iodide stain by FACS-flow cytometry; type: functional, cell-based
[18] = system: HL-60; assay: Cell cycle arrest in human HL60 cells assessed as accumulation at G2/M phase after 24 hrs using propidium iodide stain by FACS-flow cytometry; type: functional, cell-based
[19] = system: HL-60; assay: Cell cycle arrest in human HL60 cells assessed as accumulation at G2/M phase at 1 to 10 uM using propidium iodide stain by FACS-flow cytometry; type: functional, cell-based; details: TDE = time-dependent effect
[20] = system: HCT-116; assay: Cell cycle arrest in human HCT116 cells assessed as accumulation at G2/M phase after 24 hrs using propidium iodide stain by FACS-flow cytometry; type: functional, cell-based
[21] = system: HL-60; assay: Cell cycle arrest in human HL60 cells assessed as accumulation at G2/M phase at 10 uM after 24 hrs using propidium iodide stain by FACS-flow cytometry (reference value: 22.6%); type: functional
[22] = system: HL-60; assay: Cell cycle arrest in human HL60 cells assessed as accumulation at G0/G1 phase at 1 to 10 uM using propidium iodide stain by FACS-flow cytometry; type: functional, cell-based; details: TDE = time-dependent effect
[23] = system: HL-60; assay: Cell cycle arrest in human HL60 cells assessed as accumulation at G2/M phase at 1 uM after 24 hrs using propidium iodide stain by FACS-flow cytometry (reference value: 22.6%); type: functional
[24] = system: HL-60; assay: Cell cycle arrest in human HL60 cells assessed as accumulation at G0/G1 phase at 1 uM after 24 hrs using propidium iodide stain by FACS-flow cytometry (reference value: 39%); type: functional
[25] = system: HL-60; assay: Cell cycle arrest in human HL60 cells assessed as accumulation at S phase at 1 uM after 24 hrs using propidium iodide stain by FACS-flow cytometry (reference value: 38.4%); type: functional
[26] = system: HL-60; assay: Cell cycle arrest in human HL60 cells assessed as accumulation at G0/G1 phase after 24 hrs using propidium iodide stain by FACS-flow cytometry; type: functional, cell-based

SMILES	IC50 [1] [nM]	IC50 [2] [nM]	IC50 [3] [nM]	inhibition [4]	IC50 [5] [nM]	Ratio IC50 [6]	IC50 [7] [nM]	IC50 [8] [nM]	Ratio IC50 [9]	further results
COc1cc2c(O[C@@H]3O[C@H](CO)[C@@H](O)[C@H](O)[C@H]3O)c3c(c(-c4ccc5c(c4)OCO5)c2cc1OC)C(=O)OC3	9670	2440	> 10000	inactive						
COc1cc2c(O[C@@H]3OC[C@H](O)[C@H](O)[C@H]3O)c3c(c(-c4ccc5c(c4)OCO5)c2cc1OC)C(=O)OC3 [ACUTISSIMALIGNAN A]	> 10000	> 10000	6880	inactive						
COc1cc2c(O)c3c(c(-c4ccc5c(c4)OCO5)c2cc1OC)C(=O)OC3 [DIPHYLLIN]	3540	540	780	Active	3150	14.1	1670	23500	4	
COC[C@H]1O[C@@H](Oc2c3c(c(-c4ccc5c(c4)OCO5)c4cc(OC)c(OC)cc24)C(=O)OC3)[C@H](O)[C@@H](O)[C@@H]1O	> 10000	> 10000	4500	inactive						
COc1cc2c(O[C@@H]3O[C@H](COCc4ccccc4)[C@@H](O)[C@H](O)[C@H]3O)c3c(c(-c4ccc5c(c4)OCO5)c2cc1OC)C(=O)OC3	36	28	15	Active						
CC[C@]1(O)C[C@H]2CN(CCc3c([nH]c4ccccc34)[C@@](C(=O)OC)(c3cc4c(cc3OC)N(C=O)[C@H]3[C@@](O)(C(=O)OC)[C@H](OC(C)=O)[C@]5(CC)C=CCN6CC[C@]43[C@@H]65)C2)C1 [VINCRISTINE]			3		1610				536.7	
COc1cc2c(O[C@@H]3O[C@H](C)[C@@H](OC(C)=O)[C@H](OC(C)=O)[C@H]3OC(C)=O)c3c(c(-c4ccc5c(c4)OCO5)c2cc1OC)C(=O)OC3	270	380	440	Active	1320	9.5	808	7660	3	Activity [10]: tde; Activity [11]: Active; Activity [12]: Active; Activity [13]: tde; Activity [14]: Active; Activity [15]: 55%; Activity [16]: 19.3%; Activity [17]: Dose-dependent effect; Activity [18]: Dose-dependent effect; Activity [19]: tde; Activity [20]: Dose-dependent effect; Activity [21]: 25.7%; Activity [22]: tde; Activity [23]: 17.4%; Activity [24]: 46.4%; Activity [25]: 36.3%; Activity [26]: Dose-dependent effect
COc1cc2c(O[C@@H]3O[C@@H]4CO[C@@H](C)O[C@H]4[C@H](O)[C@H]3O)c3c(c(-c4ccc5c(c4)OCO5)c2cc1OC)C(=O)OC3	8	4	3	Active	76	19.4	44	853	25.3	Activity [10]: tde; Activity [11]: Active; Activity [12]: Active; Activity [13]: tde; Activity [14]: Active; Activity [15]: 56.2%; Activity [16]: 19.2%; Activity [17]: Dose-dependent effect; Activity [18]: Dose-dependent effect; Activity [19]: tde; Activity [20]: Dose-dependent effect; Activity [21]: 24.6%; Activity [22]: tde; Activity [23]: 22.9%; Activity [24]: 53.6%; Activity [25]: 23.4%; Activity [26]: Dose-dependent effect
